The source made the active and inactive calls. No cut-off for these calls is given here.
Assays:
[1] = organism: Homo sapiens; assay: Activation of LPS-induced NF-kappaB activity in human THP1-Blue-NF-kappaB cells assessed as increase in SEAP reporter activity at 5 uM incubated for 20 hrs by quanti-blue SEAP assay relative to control
Method in brief: (§1)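 THP1-Blue NF-κB cells, 10^5/well, in RPMI with 10% FBS, pen/strep and Normocin. Compound (5 μM single point or graded concentrations, 0.05% DMSO) is added together with LPS; methods give final LPS 10 μg/mL, table footnote gives 10 ng/mL. Supernatant SEAP is read after 20 h by QuantiBlue colorimetry at 630 nm.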

[2] = organism: Homo sapiens; assay: Activation of IFNalpha signalling in human ISRE-bla-THP1 cells assessed as increase in type-1 IFN-alpha induced ISRE activity at 5 uM preincubated for 16 hrs followed by CCF4-AM substrate addition and measured after 3 hrs by FRET based assay relative to control; format: cell-based
Method in brief: (§2)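 ISRE-bla THP-1 cells, 5×10^4/well, in RPMI with 10% dialyzed FBS, 0.1 mM non-essential amino acids, 1 mM pyruvate and pen/strep. Cells are co-treated with IFN-α (final 100 U/mL) and compound: 5 μM single point or graded concentrations, 0.05% DMSO. After 16 h, CCF4-AM is added for 3 h at RT in the dark.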

[3] = Activation of LPS-induced NF-kappaB activity in human THP1-Blue-NF-kappaB cells assessed as increase in SEAP reporter activity incubated for 20 hrs by quanti-blue SEAP assay; method in brief: as §1
[4] = Activation of IFNalpha signalling in human ISRE-bla THP1 cells assessed as increase in type-1 IFN-alpha induced ISRE activity preincubated for 16 hrs followed by CCF4-AM substrate addition and measured after 3 hrs by FRET based assay; format: cell-based; conditions: THP-1; method in brief: as §2
[5] = organism: Mus musculus; assay: Co-adjuvanticity in ovalbumin immunized C57BL/6 mouse assessed as increase in OVA-specific IgG titers in blood at 100 nmol co-immunized with adjuvant MPLA and ovalbumin antigen on day 0 and 21 and measured on day 21 by ELISA; format: functional, organism-based
Method in brief: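 C57BL/6 mice, 7–9 weeks old, n=8/group, immunized on days 0 and 21 with ovalbumin (20 μg/animal), MPLA (10 μg/animal) and compound (100 nmol/animal). Bled on day 21; OVA-specific IgG titers measured by ELISA.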

[6] = Systemic toxicity in ovalbumin immunized C57BL/6 mouse assessed as behavioural changes at 50 nmol co-immunized with adjuvant MPLA and ovalbumin antigen on day 0 and 21; conditions: in vivo
Method in brief: (§3)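 C57BL/6 mice, 7–9 weeks old, n=8/group, immunized intramuscularly (gastrocnemius) on days 0 and 21 with ovalbumin (20 μg/animal), MPLA (10 ng/animal) and compound (50 nmol/animal). Systemic toxicity monitored as behaviour change and weight loss.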

[7] = Systemic toxicity in ovalbumin immunized C57BL/6 mouse assessed as body weight loss at 50 nmol co-immunized with adjuvant MPLA and ovalbumin antigen on day 0 and 21; conditions: in vivo; method in brief: as §3
[8] = tested on: THP-1; assay: Cytotoxicity against human THP1 cells assessed as reduction in cell viability at 5 uM incubated for 18 hrs by MTT assay relative to control; conditions: thp-1, 18 h
[9] = Stability of the compound in DMSO; format: physicochemical
[10] = Prodrug conversion in RPMI assay medium supplemented with 10% dialyzed FBS, 100 U/ml penicillin and 100 ug/ml streptomycin assessed as N-(4-chloro-2,5-dimethoxyphenyl)-4-ethoxybenzene-sulfonamide release; format: ADME; conditions: cattle

| Compound | Activity [1] [%] | Activity [2] [%] | EC50 [3] [nM] | EC50 [4] [nM] | Activity [5] | Activity [6] | Activity [7] | Activity [8] [%] | Stability [9] | Drug metabolism [10] |
| --- | --- | --- | --- | --- | --- | --- | --- | --- | --- | --- |
| CCOc1ccc(S(=O)(=O)N(C)c2cc(OC)c(Cl)cc2OC)cc1 | 235 | 215 | 690 | 840 | Active | Non-Toxic | Non-Toxic | 74.5 | – | – |
| CCOc1ccc(S(=O)(=O)Nc2cc(OC)c(Cl)cc2OC)cc1 | 200 | 200 | 600 | 660 | Active | Non-Toxic | Non-Toxic | 73.5 | – | – |
| CCOc1ccc(S(=O)(=O)N(C(C)=O)c2cc(OC)c(Cl)cc2OC)cc1 | 184 | 244 | – | – | – | – | – | 72 | Stable | Metabolite_Detected |
